The list is not random: actives were taken first. Their share in the collection is about 4.9%.
PHOSPHO1 block – PubChem AID 1565. 1.1% of 290,000 active. inhibition, % at 13.3 µM. recombinant PHOSPHO1, absorbance phosphatase assay. Phosphoethanolamine/phosphocholine phosphatase (Homo sapiens), Q8TCT1; in the data active means inhibition above about 60%
Target sequence (Q8TCT1 whole entry, looked up): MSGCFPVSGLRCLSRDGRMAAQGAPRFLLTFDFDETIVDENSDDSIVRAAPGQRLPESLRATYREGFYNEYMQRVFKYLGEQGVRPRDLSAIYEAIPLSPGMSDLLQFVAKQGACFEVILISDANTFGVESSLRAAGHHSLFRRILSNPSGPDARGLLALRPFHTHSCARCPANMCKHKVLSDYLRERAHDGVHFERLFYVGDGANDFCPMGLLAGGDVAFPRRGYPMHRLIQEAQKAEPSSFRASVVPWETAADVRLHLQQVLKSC
HSF-1 act – HSF-1 activators, primary screen, NIH3T3-HGL cells, MG132 stress, luminescence, single point; NIH3T3-HGL HSF-1 luciferase reporter, 8 h; 100% = twice DMSO control signal; activation, % at 9 µM; 1.7% of 300,000 active;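 active means mean replicate activation of at least 50% with a set share of replicates each reaching 50%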
CHT allo act – CHT positive allosteric modulators, primary screen, cell-based, membrane potential dye, choline EC20. High affinity choline transporter 1 (Homo sapiens), Q9GZV3. CHT-expressing cells; hits give high values; LV-AA mutant CHT in HEK293 cells. B-score at 10 µM. 0.49% of 310,000 active. AID 488977, 2010;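 active means initial fluorescence not abnormally high and integrated response B-score, plate-corrected, over 3 SD above library mean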
Hep lipid drop – inhibitors of hepatocyte lipid droplet formation, primary screen, imaging, high-throughput imaging, BODIPY stain. 0.4% of 240,000 active. inhibition, % at 6.5 µM. AML12 mouse hepatocytes, oleate lipid droplets;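 active means lipid droplet intensity inhibited by at least 50%, with more than 500 cells counted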
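Technique: fluorescence imaging, 20x objective, two fields per well / Assay system: AML12 hepatocytes (mouse) / Measure: % inhibition of lipid droplet signal / Doses: 6.5 µM single-point dosing / Incubation: overnight exposure / Reagent: 100 µM oleic acid challenge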
CHT inh – inhibitors of human choline transporter CHT | High affinity choline transporter 1 (Homo sapiens), Q9GZV3 | CHT-expressing cells, membrane potential dye, choline response; hits give low values | B-score at 10 µM | 0.86% of 310,000 active | AID 488975, 2010;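 active means B-score over 3 SD under the library average, and starting fluorescence ratio not unusually high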;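 further: choline stimulus applied at its EC90 after an EC20 pre-addition; B-score computed on integrated fluorescence ratio after choline addition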
HSF1 inh – HSF1 inhibitors in luciferase reporter cells, primary screen, cell-based, NIH3T3, luminescence. activity change, negative = inhibition, % at 7.5 µM (by protocol). 0.77% of 300,000 active. AID 2098, 2009. NIH3T3-HGL HSE-luciferase, MG132-induced, luminescence 8 h; hits give low values;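 active means more than half of replicate wells show activity change below -50%, luminescence cut by over half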;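 further: luciferase reports HSF-1 transcriptional activity via heat shock element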
CHT block conf – CHT inhibitors, confirmation, cell-based, membrane potential dye, duplicate | 70% of 2,400 active | CHT activity remaining % of control (hits give low values), % at 10 µM | CHT-expressing cells, choline membrane potential dye; LV-to-AA substituted CHT, HEK293 cells | shares compounds with CHT inh;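 active means choline transporter activity left, mean of duplicates at 10 µM, below buffer-only control mean minus 3 SD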;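 further: depolarization triggered by choline at its EC90 following an EC20 pre-addition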
HEK293 CHT ctr – membrane potential effects in parental HEK293, counter-screen for CHT inhibitor project, cell-based, membrane potential dye. shares compounds with CHT inh. choline response; active = decrease or increase beyond buffer ±3SD. membrane potential ratio readout (active if shifted either direction beyond buffer ±3SD; no single direction) at 10 µM. 4% of 2,400 active. AID 493222, 2011;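 further: parental cells lack the transporter so any hit is non-specific; ratio is peak minus trough fluorescence over baseline after EC90 choline challenge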
Each line names hits and unclear results; the compound was inactive in the other large screens (follow-up assays come after a bar, where shown).

Cc1nn2c(N3CCN(C)CC3)c3c(nc2c1-c1ccccc1)CCCC3	CHT inh -9.6 | CHT block conf 32% | HEK293 CHT ctr inactive
c1ccc2c(Cn3ccnc3)cccc2c1	none (no result: PHOSPHO1 block)
O=C(CSc1nc2ccccc2[nH]1)c1ccc2c(c1)OCO2	CHT inh -6.1 (no result: HSF-1 act, HSF1 inh) | CHT block conf 36% | HEK293 CHT ctr inactive
CC(=O)c1ccc(NC(=O)Nc2cccnc2)cc1	none (no result: HSF-1 act, HSF1 inh)
O=C(O)CC(NC(=O)c1sc2ccccc2c1Cl)c1ccc(OC2CCCC2)cc1 (configuration not stated)	CHT inh -5.2 | CHT block conf 28% | HEK293 CHT ctr inactive
Cc1ccsc1/C=C(\CC(=O)O)c1nc2ccccc2o1	none
CN(C)c1ccc(NC(=O)CN2CCN(S(=O)(=O)c3cc(Cl)ccc3Cl)CC2)cc1	none
O=C(c1ccc(Cl)c(S(=O)(=O)N2CCCC2)c1)N1CCN(c2ccccc2)CC1	CHT inh -6 | CHT block conf 42% | HEK293 CHT ctr inactive
N#CC(c1ccccc1)c1ccc2c(C(F)(F)F)cc(C(F)(F)F)nc2n1 (configuration not stated)	CHT inh -5.5 | CHT block conf inactive | HEK293 CHT ctr inactive
CCOC(=O)CNC(=O)CSc1nc(Cc2ccccc2)nc2ccccc12	CHT inh -6.6 | CHT block conf inactive | HEK293 CHT ctr inactive
CC(=O)c1ccc(NC(=O)C(C)OC(=O)CCCN=C2NS(=O)(=O)c3ccccc32)cc1 (configuration not stated)	none (no result: PHOSPHO1 block, Hep lipid drop)
Cc1ccccc1NC(=O)c1ccno1	none
CCOC(=O)c1c(C)[nH]c(N=Nc2cc(C(=O)O)cc(C(=O)O)c2)c1C	none
CC1CC(C)(C)N(C(=O)CN2CCN(C)CC2)c2ccccc21 (configuration not stated)	none
CCCn1nc2cc(C(=O)NCc3ccc(C)cc3)ccc2c1OCC	CHT inh -5.6 (no result: Hep lipid drop) | CHT block conf 56% | HEK293 CHT ctr inactive
Cc1cc(C)cc(NC(=O)CSc2nncn2-c2ccccn2)c1	none
COc1ccc(-c2nc3ccc(C(=O)NCCCN4CCOCC4)cc3nc2-c2ccc(OC)cc2)cc1	CHT inh -5.1 | CHT block conf 53% | HEK293 CHT ctr inactive
COc1ccccc1NC(=O)c1ccc(-n2cncn2)nc1	none
O=C(c1cccs1)N1CCN(c2ncc(Br)cn2)CC1	none
COc1ccc(C(=O)CSc2[nH]c(=O)cc(C(F)(F)F)c2C#N)cc1	CHT inh -14 | CHT block conf 45% | HEK293 CHT ctr inactive
COc1cc(Br)ccc1NC(=O)c1ccccc1-c1ccccc1C(=O)O	CHT inh -5.4 (no result: PHOSPHO1 block, Hep lipid drop) | CHT block conf inactive | HEK293 CHT ctr inactive
COc1ccc(/C=N/NC(=O)CCC(=O)Nc2ccc(Br)cc2)c(OC)c1	none
Cn1nc(C(F)(F)F)c(-c2ccccc2)c1NC(=O)c1cccnc1	CHT inh -5.3 | CHT block conf 32% | HEK293 CHT ctr inactive
NS(=O)(=O)c1cccc(NC(=O)CSc2nnc(C3CC3)n2Cc2ccccc2)c1	CHT inh -5.9 | CHT block conf inactive | HEK293 CHT ctr inactive
COc1ccc(CN(C)c2ncnc3sccc23)c(OC)c1OC	none | CHT block conf 65% | HEK293 CHT ctr inactive

Screening results: PubChem, several laboratories
